Test results: ChEMBL document CHEMBL1772995, “Targeting the c-Kit Promoter G-quadruplexes with 6-Substituted Indenoisoquinolines” (ACS Med Chem Lett, 2010)
pIC50: −log10 of the molar value. Structures can show the parent of a compound that is named as a salt. The source made the active and inactive calls. The calls are words filed in the database; no cut-off is given here.

Columns and labels:
[1] = cells; type: functional, cell-based; settings: Homo sapiens, GIST882, 96 h
[2] = tested on: Nucleic Acid; assay: Binding affinity to human c-KIT1 (5'-FAM-GGGAGGGCGCTGGGAGGAGGG-TAMRA-3') DNA assessed as concentration required to cause half maximal change in melting temperature by FRET-melting assay (reference value: 54.4 degC); type: nucleic-acid assay
Method in brief: (§1)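 Dual FAM/TAMRA-labelled oligonucleotides diluted in 60 mM potassium cacodylate, pH 7.4, annealed at 400 nM (94 °C for 10 min, cooled to room temperature at 0.1 °C/min), then mixed 1:1 with ligand solution to 200 nM DNA final. Melting read with excitation at 483 nm and emission at 533 nm, in triplicate. ΔTm taken across a range of ligand concentrations, with the ligand level giving half-maximal ΔTm also derived.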

[3] = tested on: HT-29; assay: cells; type: functional, cell-based; settings: Homo sapiens, HT-29, 96 h
[4] = tested on: Nucleic Acid; assay: Binding affinity to double stranded-DNA (50-FAM-TAT AGC TAT A-HEG-TAT AGC TAT A-TAMRA-30) assessed as concentration required to cause half maximal change in melting temperature by FRET-melting assay (reference value: 62.7 degC); type: nucleic-acid assay
Method in brief: as §1

[5] = tested on: Nucleic Acid; assay: Binding affinity to human c-KIT2 (5'-FAM-GGGCGGGCGCGAGGGAGGGG-TAMRA-3') DNA assessed as change in melting temperature at 1 uM by FRET-melting assay (reference value: 72.7 degC); type: nucleic-acid assay
Method in brief: as §1

[6] = tested on: Nucleic Acid; assay: Binding affinity to human c-KIT1 (5'-FAM-GGGAGGGCGCTGGGAGGAGGG-TAMRA-3') DNA assessed as change in melting temperature at 1 uM by FRET-melting assay (reference value: 54.4 degC); type: nucleic-acid assay
Method in brief: as §1

[7] = tested on: Nucleic Acid; assay: Binding affinity to human telomeric (5'-FAM-GGGTTAGGGTTAGGGTTAGGG-TAMRA-3') DNA assessed as concentration required to cause half maximal change in melting temperature by FRET-melting assay (reference value: 59.4 degC); type: nucleic-acid assay
Method in brief: as §1

[8] = tested on: Nucleic Acid; assay: Binding affinity to double stranded-DNA (50-FAM-TAT AGC TAT A-HEG-TAT AGC TAT A-TAMRA-30) assessed as change in melting temperature at 1 uM by FRET-melting assay (reference value: 62.7 degC); type: nucleic-acid assay
Method in brief: as §1

[9] = tested on: Nucleic Acid; assay: Binding affinity to human c-KIT2 (5'-FAM-GGGCGGGCGCGAGGGAGGGG-TAMRA-3') DNA assessed as concentration required to cause half maximal change in melting temperature by FRET-melting assay (reference value: 72.7 degC); type: nucleic-acid assay
Method in brief: as §1

[10] = tested on: Nucleic Acid; assay: Binding affinity to human telomeric (5'-FAM-GGGTTAGGGTTAGGGTTAGGG-TAMRA-3') DNA assessed as change in melting temperature at 1 uM by FRET-melting assay (reference value: 59.4 degC); type: nucleic-acid assay
Method in brief: as §1

[11] = biological target: Mast/stem cell growth factor receptor Kit (Homo sapiens) (UniProt P10721); assay: Inhibition of c-Kit mRNA expression in human GIST882 cells at 20 uM after 24 hrs by […] RT-PCR analysis relative to control; type: functional, cell-based
Method in brief: (§2)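 GIST882 cells grown in RPMI 1640 with 10% FBS. 1 × 10^6 cells seeded in T25 flasks and treated 24 h with 0.8, 4 or 20 μM ligand, or DMSO control. Total RNA extracted; cDNA made from 1 μg RNA with oligo dT (55 °C, 1 h). qPCR annealing at 64 °C, single amplicon checked by melt curve. KIT mRNA normalised to β-actin or YWHAZ and given as % of control. Two independent experiments, each in triplicate.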

[12] = biological target: Mast/stem cell growth factor receptor Kit (Homo sapiens) (UniProt P10721); assay: Inhibition of c-Kit mRNA expression in human GIST882 cells at 4 uM after 24 hrs by […] RT-PCR analysis relative to control; type: functional, cell-based
Method in brief: as §2

[13] = Toxicity in human GIST882 cells expressing c-Kit at 20 uM after 24 hrs; type: cell-based; settings: gist882, 24 h
[14] = biological target: Mast/stem cell growth factor receptor Kit (Homo sapiens) (UniProt P10721); assay: Inhibition of c-Kit mRNA expression in human GIST882 cells after 24 hrs by […] RT-PCR analysis; type: functional, cell-based
Method in brief: as §2

[15] = biological target: Mast/stem cell growth factor receptor Kit (Homo sapiens) (UniProt P10721); assay: Inhibition of c-Kit protein expression in human GIST882 cells at 20 uM after 24 hrs by immunoblotting; type: functional, cell-based
Method in brief: (§3)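 GIST882 cells (1 × 10^6 per T25 flask) treated 24 h with 0.8, 4 or 20 μM ligand, or DMSO control. Lysed in RIPA buffer with protease and phosphatase inhibitors; 10–20 μg protein run on 8–16% SDS-PAGE, transferred to nitrocellulose and probed with anti-KIT. β-actin used as loading control; enhanced-luminescence detection.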

[16] = biological target: Mast/stem cell growth factor receptor Kit (Homo sapiens) (UniProt P10721); assay: Inhibition of c-Kit protein expression in human GIST882 cells after 24 hrs by immunoblotting; type: functional, cell-based
Method in brief: as §3

Mast/stem cell growth factor receptor Kit (Homo sapiens), sequence (P10721 whole entry): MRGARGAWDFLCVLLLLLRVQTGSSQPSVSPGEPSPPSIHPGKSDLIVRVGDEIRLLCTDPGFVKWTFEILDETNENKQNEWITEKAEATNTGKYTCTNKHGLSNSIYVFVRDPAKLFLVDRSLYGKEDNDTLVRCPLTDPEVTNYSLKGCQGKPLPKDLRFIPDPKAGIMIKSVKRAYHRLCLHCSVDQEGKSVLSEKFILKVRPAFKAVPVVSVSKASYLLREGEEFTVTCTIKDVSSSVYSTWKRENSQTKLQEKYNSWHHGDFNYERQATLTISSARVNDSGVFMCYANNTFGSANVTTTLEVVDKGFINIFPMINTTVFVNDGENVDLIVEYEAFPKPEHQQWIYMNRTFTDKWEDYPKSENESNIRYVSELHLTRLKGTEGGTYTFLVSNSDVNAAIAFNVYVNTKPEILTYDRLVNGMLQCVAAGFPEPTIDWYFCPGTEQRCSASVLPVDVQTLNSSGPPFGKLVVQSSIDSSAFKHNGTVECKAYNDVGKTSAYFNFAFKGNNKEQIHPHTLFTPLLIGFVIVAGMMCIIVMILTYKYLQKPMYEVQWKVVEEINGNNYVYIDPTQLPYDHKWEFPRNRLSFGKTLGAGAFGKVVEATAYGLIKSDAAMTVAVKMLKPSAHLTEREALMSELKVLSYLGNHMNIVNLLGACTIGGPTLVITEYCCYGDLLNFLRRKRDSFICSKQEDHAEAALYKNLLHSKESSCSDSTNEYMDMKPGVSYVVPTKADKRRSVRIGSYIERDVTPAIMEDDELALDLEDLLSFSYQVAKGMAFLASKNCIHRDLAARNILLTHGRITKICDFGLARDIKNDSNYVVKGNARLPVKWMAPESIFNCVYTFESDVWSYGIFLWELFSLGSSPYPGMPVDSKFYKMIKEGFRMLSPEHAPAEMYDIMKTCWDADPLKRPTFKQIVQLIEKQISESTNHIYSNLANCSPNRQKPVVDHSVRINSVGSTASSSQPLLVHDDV

SMILES | pIC50 [1] | Activity [2] [µM] | pIC50 [3] | Activity [4] [µM] | deltaTm [5] [K] | deltaTm [6] [K] | Activity [7] [µM] | deltaTm [8] [K] | Activity [9] [µM] | deltaTm [10] [K] | inhibition [11] [%] | inhibition [12] [%] | Activity [13] | inhibition [14] | inhibition [15] | inhibition [16]
CN1CCN(CCCn2c3c(c4ccccc4c2=O)C(=O)c2ccccc2-3)CC1 | 4.86 | 0.59 | 6.15 | > 10 | 12.2 | 25.9 | 0.98 | 1.7 | 0.84 | 17.6 |  |  |  |  |  | 
O=C1c2ccccc2-c2c1c1ccccc1c(=O)n2CCCn1ccnc1 | 4.64 | > 10 | 5.66 | > 10 | 13.2 | 11.7 | > 10 | 0 | 0.62 | 6.3 |  |  |  |  |  | 
Cc1ccc(NC(=O)c2ccc(CN3CCN(C)CC3)cc2)cc1Nc1nccc(-c2cccnc2)n1 [IMATINIB MESYLATE] | 5.77 |  |  |  |  |  |  |  |  |  |  |  |  |  |  | 
CN(C)CCCn1c2c(c3ccccc3c1=O)C(=O)c1ccccc1-2.Cl | 5.39 | 0.95 | 6.52 | > 10 | 13 | 20.1 | 1.6 | 3.9 | 0.69 | 13 | 89 | 67 | Toxic | Dose-dependent effect | Active | Dose-dependent effect
O=C1c2ccccc2-c2c1c1ccccc1c(=O)n2CCCN1CCOCC1 | < 4.30 | 8.9 | < 4.30 | > 10 | 3.9 | 8.7 | > 10 | 0.6 | 4.4 | 4.8 |  |  |  |  |  | 
O=C1c2ccccc2-c2c1c1ccccc1c(=O)n2CCCN1CCCC1 | 5.30 | 0.93 | 6.40 | 9 | 14.4 | 23.7 | 1.63 | 4 | 0.72 | 14.4 |  |  |  |  |  | 
